Two compounds from ChEMBL document CHEMBL1147109, “Genetic elements carrying erm(B) in Streptococcus pyogenes and association with tet(M) tetracycline resistance gene” (2007) can be followed below.

Assay [1] relates to Streptococcus pyogenes. The assay can be described thus: Antimicrobial activity against tetracycline-susceptible Streptococcus pyogenes cMLS isolate expressing erm(B). It counts as functional. The method in brief:
(§1)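 Broth microdilution MICs per CLSI against clinical S. pyogenes isolates carrying erm(B); S. pneumoniae ATCC 49619 as quality control. For some isolates, tetracycline MICs were also read after induction: colonies from overnight brain heart infusion agar were grown on brain heart infusion agar with or without subinhibitory tetracycline (0.05 μg/ml), harvested within 20 h, then tested.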

In assay [2] the test system is Streptococcus pyogenes. The experiment in a line: Antimicrobial activity against erythromycin-resistant Streptococcus pyogenes E-115 transconjugated with erm(B) and tet(M) genes. It counts as functional. The method in brief: (§2)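 Transconjugants came from membrane-filter mating of the donor strain into recipient S. pyogenes 12RF (rifampin- and fusidic acid-resistant), done at least three times, and were confirmed by PCR to carry erm(B) and tet(M). MICs were then determined by broth microdilution to CLSI recommendations, with S. pneumoniae ATCC 49619 as quality control.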

Assay [3] has as its system Streptococcus pyogenes. The experiment in a line: Antimicrobial activity against tetracycline-resistant Streptococcus pyogenes cMLS isolate C expressing tet(M), Xis, tnpA, tnpR gene.
For assay [4], the system named is Streptococcus pyogenes. The assay can be described thus: Antimicrobial activity against tetracyclin-resistant Streptococcus pyogenes cMLS isolate expressing erm(B). In kind it is functional. The gist of the method:
(§3)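 Broth microdilution MICs run to CLSI recommendations on clinical erm(B)-carrying S. pyogenes isolates, with S. pneumoniae ATCC 49619 as quality control. In some isolates, tetracycline MICs were also measured on cells grown for no longer than 20 h on brain heart infusion agar, with or without subinhibitory tetracycline (0.05 μg/ml).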

Assay [5] relates to Streptococcus pyogenes. The experiment in a line: Antimicrobial activity against erythromycin-resistant Streptococcus pyogenes C-105 transconjugated with erm(B) and tet(M) genes. In kind it is functional. The method in brief:
as §2

The test system of assay [6] is Streptococcus pyogenes. The assay can be described thus: Antimicrobial activity against tetracycline-susceptible Streptococcus pyogenes cMLS isolate G expressing tnpA, tnpR gene. In kind it is functional. The gist of the method: as §1
In assay [7] the test system is Streptococcus pyogenes. The assay can be described thus: Antimicrobial activity against erythromycin-resistant Streptococcus pyogenes A-3 transconjugated with erm(B) and tet(M) genes. It counts as functional. The method in brief:
as §2

In assay [8] the test system is Streptococcus pyogenes. The assay can be described thus: Antimicrobial activity against tetracycline-susceptible Streptococcus pyogenes cMLS isolate D expressing tet(M), Xis, tnpA, tnpR gene. It counts as functional. The method in brief: as §1
In assay [9] the test system is Streptococcus pyogenes. The experiment in a line: Antimicrobial activity against erythromycin-resistant Streptococcus pyogenes B-83 transconjugated with erm(B) and tet(M) genes. In kind it is functional. The method in brief: as §2
The test system of assay [10] is Streptococcus pyogenes. The experiment in a line: Antimicrobial activity against tetracycline-susceptible Streptococcus pyogenes cMLS isolate E expressing tet(M), tndX gene. It counts as functional. The gist of the method: as §1
Assay [11] relates to Streptococcus pyogenes. The experiment in a line: Antimicrobial activity against tetracyclin-resistant Streptococcus pyogenes C-105 transconjugated with erm(B) and tet(M) genes. In kind it is functional. The gist of the method:
as §2

In assay [12] the test system is Streptococcus pyogenes. The experiment in a line: Antimicrobial activity against tetracycline-susceptible Streptococcus pyogenes iMLS-A isolate expressing erm(B). It counts as functional. The gist of the method: as §1
In assay [13] the test system is Streptococcus pyogenes. The experiment in a line: Antimicrobial activity against tetracycline-susceptible Streptococcus pyogenes cMLS isolate F. It counts as functional. The method in brief: as §1
For assay [14], the system named is Streptococcus pyogenes. The experiment in a line: Antimicrobial activity against Streptococcus pyogenes cMLS isolate B expressing tet(M), int, Xis gene. It counts as functional. The gist of the method:
as §3

The test system of assay [15] is Streptococcus pyogenes. The assay can be described thus: Antimicrobial activity against Streptococcus pyogenes iMLS-A isolate A expressing tet(M), tndX gene. In kind it is functional. The method in brief:
as §1

In assay [16] the test system is Streptococcus pyogenes. The experiment in a line: Antimicrobial activity against erythromycin-resistant Streptococcus pyogenes D-112 transconjugated with erm(B) and tet(M) genes. In kind it is functional. The gist of the method:
as §2

Converted amounts (≈) assume the structure as drawn.

`CN(C)[C@@H]1C(O)=C(C(N)=O)C(=O)[C@@]2(O)C(O)=C3C(=O)c4c(O)cccc4[C@@](C)(O)[C@H]3C[C@@H]12` [TETRACYCLINE]: the MIC against Streptococcus pyogenes [1] was no more than 0.125 µg/mL; in the assay on Streptococcus pyogenes [2], 0.25 µg/mL (≈ 0.563 µM); in the assay on Streptococcus pyogenes [3], 32 µg/mL (≈ 72 µM); against Streptococcus pyogenes [4] it was 32 µg/mL (≈ 72 µM); in the assay on Streptococcus pyogenes [5], 32 µg/mL (≈ 72 µM); in the assay on Streptococcus pyogenes [6] it was 0.125 µg/mL (≈ 0.281 µM). Further, the MIC against Streptococcus pyogenes [7] was 0.25 µg/mL (≈ 0.563 µM); against Streptococcus pyogenes [8] it was 0.125 µg/mL (≈ 0.281 µM); with Streptococcus pyogenes [9], 32 µg/mL (≈ 72 µM); in the assay with Streptococcus pyogenes [10], 0.125 µg/mL (≈ 0.281 µM); against Streptococcus pyogenes [11] it was 32 µg/mL (≈ 72 µM); in the assay on Streptococcus pyogenes [12], no more than 0.125 µg/mL. Moreover, the MIC with Streptococcus pyogenes [13] was found to be 0.125 µg/mL (≈ 0.281 µM); in the assay with Streptococcus pyogenes [14], 32 µg/mL (≈ 72 µM); against Streptococcus pyogenes [15], 0.125 µg/mL (≈ 0.281 µM); in the assay with Streptococcus pyogenes [16], 0.25 µg/mL (≈ 0.563 µM).
With `CC[C@H]1OC(=O)[C@H](C)[C@@H](O[C@H]2C[C@@](C)(OC)[C@@H](O)[C@H](C)O2)[C@H](C)[C@@H](O[C@@H]2O[C@H](C)C[C@H](N(C)C)[C@H]2O)[C@](C)(O)C[C@@H](C)C(=O)[C@H](C)[C@@H](O)[C@]1(C)O` [ERYTHROMYCIN], the MIC in the assay with Streptococcus pyogenes [2], in the assay with Streptococcus pyogenes [5], against Streptococcus pyogenes [7], in the assay on Streptococcus pyogenes [9], with Streptococcus pyogenes [11] and with Streptococcus pyogenes [16] was greater than 128 µg/mL in each case.

What is called MIC is the smallest concentration in the dilution series that meets the test's criterion for growth inhibition.
